Reference: ChEMBL document CHEMBL1926558, “Searching for the Multi-Target-Directed Ligands against Alzheimer's disease: discovery of quinoxaline-based hybrid compounds with AChE, H₃R and BACE 1 inhibitory activities” (Bioorg Med Chem, 2011)
Several values for one entry are separate records, joined by “and”; a condition that tells them apart may be missing. Equal entries are not always repeated. Activity calls are given as the source filed them. No cut-off for these calls is given here.

Columns and labels:
[1] = biological target: T1, Histamine H3 receptor (Homo sapiens, UniProt Q9Y5N1); experiment: Antagonist activity at histamine H3 receptor expressed in HEK293 cells co-transfected with pCRE-Luc gene assessed as inhibition of forskolin/histamine-induced cAMP accumulation at 1 uM after 5 hrs by luciferase reporter gene assay; type: functional, cell-based
[2] = biological target: Histamine H1 receptor (Homo sapiens) (UniProt P35367); experiment: Antagonist activity at histamine H1 receptor expressed in HEK293 cells co-transfected with pCRE-Luc gene assessed as inhibition of forskolin/histamine-induced cAMP accumulation at 1 uM after 5 hrs by luciferase reporter gene assay; type: functional, cell-based
Summary of the method: (§1)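 HEK-293 cells stably expressing H1R or H2R were grown in DMEM with 10% FBS and penicillin/streptomycin at 37 °C under 5% CO2. Transfectants were selected with 800 µg/mL G418. cAMP accumulation was induced by 1 µM histamine with test compound present and read out by CRE-luciferase transcription.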

[3] = biological target: Histamine H2 receptor (Homo sapiens) (UniProt P25021); experiment: Antagonist activity at histamine H2 receptor expressed in HEK293 cells co-transfected with pCRE-Luc gene assessed as inhibition of forskolin/histamine-induced cAMP accumulation at 1 uM after 5 hrs by luciferase reporter gene assay; type: functional, cell-based; summary of the method: as §1
[4] = biological target: T2, Histamine H4 receptor (Homo sapiens, UniProt Q9H3N8); experiment: Antagonist activity at histamine H4 receptor expressed in HEK293 cells co-transfected with pCRE-Luc gene assessed as inhibition of forskolin/histamine-induced cAMP accumulation at 1 uM after 5 hrs by luciferase reporter gene assay; type: functional, cell-based
[5] = biological target: T3, Acetylcholinesterase (Rattus norvegicus, UniProt P37136); experiment: Inhibition of AChE in rat cortex homogenates using acetylthiocholine iodide as substrate after 15 mins by Ellman's method
T3 sequence (P37136 whole entry): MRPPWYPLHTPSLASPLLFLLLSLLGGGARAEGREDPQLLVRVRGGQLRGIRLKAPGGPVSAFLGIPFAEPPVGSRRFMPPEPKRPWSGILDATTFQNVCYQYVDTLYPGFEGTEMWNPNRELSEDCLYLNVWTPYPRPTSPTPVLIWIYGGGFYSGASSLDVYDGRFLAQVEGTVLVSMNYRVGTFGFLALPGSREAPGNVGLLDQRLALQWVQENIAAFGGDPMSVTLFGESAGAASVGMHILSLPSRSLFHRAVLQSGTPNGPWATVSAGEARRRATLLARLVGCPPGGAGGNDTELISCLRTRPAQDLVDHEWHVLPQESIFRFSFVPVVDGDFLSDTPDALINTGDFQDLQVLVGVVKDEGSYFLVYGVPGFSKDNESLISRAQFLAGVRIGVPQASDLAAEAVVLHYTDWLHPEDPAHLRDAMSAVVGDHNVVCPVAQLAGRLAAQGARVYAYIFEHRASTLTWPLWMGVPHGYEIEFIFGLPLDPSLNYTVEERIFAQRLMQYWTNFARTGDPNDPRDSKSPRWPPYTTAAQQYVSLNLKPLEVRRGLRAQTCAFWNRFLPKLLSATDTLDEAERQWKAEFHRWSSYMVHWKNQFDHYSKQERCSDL

[6] = biological target: T1, Histamine H3 receptor; experiment: Inverse agonist activity at histamine H3 receptor expressed in HEK293 cells co-transfected with pCRE-Luc gene assessed as inhibition of forskolin/histamine-induced cAMP accumulation after 5 hrs by luciferase reporter gene assay; type: functional, cell-based
[7] = biological target: T1, Histamine H3 receptor; experiment: Antagonist activity at histamine H3 receptor expressed in HEK293 cells co-transfected with pCRE-Luc gene assessed as inhibition of forskolin/histamine-induced cAMP accumulation after 5 hrs by luciferase reporter gene assay; type: functional, cell-based
[8] = biological target: Acetylcholinesterase (Homo sapiens, UniProt P22303)
[9] = biological target: T2, Histamine H4 receptor; experiment: Antagonist activity at histamine H4 receptor expressed in HEK293 cells co-transfected with pCRE-Luc gene assessed as inhibition of forskolin/histamine-induced cAMP accumulation after 5 hrs by luciferase reporter gene assay; type: functional, cell-based

T1 sequence (Q9Y5N1 whole entry): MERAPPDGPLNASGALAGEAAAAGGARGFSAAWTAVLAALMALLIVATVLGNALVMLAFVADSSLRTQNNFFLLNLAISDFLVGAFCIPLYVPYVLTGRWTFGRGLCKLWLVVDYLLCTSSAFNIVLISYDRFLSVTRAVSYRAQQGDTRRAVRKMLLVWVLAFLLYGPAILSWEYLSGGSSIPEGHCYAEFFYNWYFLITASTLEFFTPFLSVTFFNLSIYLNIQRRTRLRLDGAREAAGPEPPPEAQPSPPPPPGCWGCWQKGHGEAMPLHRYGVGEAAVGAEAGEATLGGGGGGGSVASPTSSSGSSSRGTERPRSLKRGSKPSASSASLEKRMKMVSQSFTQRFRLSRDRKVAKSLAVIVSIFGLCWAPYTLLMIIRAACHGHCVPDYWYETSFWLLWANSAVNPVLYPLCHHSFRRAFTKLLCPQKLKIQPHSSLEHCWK
Histamine H1 receptor (Homo sapiens), sequence (P35367 whole entry): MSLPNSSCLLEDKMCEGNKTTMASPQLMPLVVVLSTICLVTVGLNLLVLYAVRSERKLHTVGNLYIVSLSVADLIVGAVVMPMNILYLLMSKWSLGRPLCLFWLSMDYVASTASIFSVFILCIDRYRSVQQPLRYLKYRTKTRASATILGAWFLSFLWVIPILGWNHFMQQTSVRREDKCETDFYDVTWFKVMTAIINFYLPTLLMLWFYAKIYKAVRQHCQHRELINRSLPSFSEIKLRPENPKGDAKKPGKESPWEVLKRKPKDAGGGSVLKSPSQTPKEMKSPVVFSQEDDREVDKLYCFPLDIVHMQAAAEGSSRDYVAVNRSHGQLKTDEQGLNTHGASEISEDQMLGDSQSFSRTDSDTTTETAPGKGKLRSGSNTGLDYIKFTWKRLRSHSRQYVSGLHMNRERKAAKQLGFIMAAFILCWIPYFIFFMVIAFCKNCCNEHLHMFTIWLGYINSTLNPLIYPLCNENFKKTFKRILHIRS
Histamine H2 receptor (Homo sapiens), sequence (P25021 whole entry): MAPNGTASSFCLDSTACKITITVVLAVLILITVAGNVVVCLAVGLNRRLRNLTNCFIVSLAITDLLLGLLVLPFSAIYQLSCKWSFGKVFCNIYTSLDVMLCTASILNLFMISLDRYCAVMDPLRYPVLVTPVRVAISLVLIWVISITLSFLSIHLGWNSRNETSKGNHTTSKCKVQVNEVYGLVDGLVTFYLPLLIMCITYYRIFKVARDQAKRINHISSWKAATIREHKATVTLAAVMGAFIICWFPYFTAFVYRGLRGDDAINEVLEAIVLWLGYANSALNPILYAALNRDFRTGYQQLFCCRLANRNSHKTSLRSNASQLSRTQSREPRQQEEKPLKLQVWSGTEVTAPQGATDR
T2 sequence (Q9H3N8 whole entry): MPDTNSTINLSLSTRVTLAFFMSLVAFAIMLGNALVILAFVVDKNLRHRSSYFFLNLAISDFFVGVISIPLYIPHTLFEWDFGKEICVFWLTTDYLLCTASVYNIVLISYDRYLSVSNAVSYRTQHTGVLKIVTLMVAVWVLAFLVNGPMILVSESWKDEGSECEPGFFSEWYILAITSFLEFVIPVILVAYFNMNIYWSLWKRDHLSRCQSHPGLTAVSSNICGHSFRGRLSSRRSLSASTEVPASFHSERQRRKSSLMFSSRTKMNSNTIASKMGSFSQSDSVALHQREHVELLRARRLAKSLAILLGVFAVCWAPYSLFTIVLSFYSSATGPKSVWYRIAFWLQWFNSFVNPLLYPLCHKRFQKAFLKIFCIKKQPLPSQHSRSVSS
Acetylcholinesterase (Homo sapiens, UniProt P22303), sequence (P22303 whole entry): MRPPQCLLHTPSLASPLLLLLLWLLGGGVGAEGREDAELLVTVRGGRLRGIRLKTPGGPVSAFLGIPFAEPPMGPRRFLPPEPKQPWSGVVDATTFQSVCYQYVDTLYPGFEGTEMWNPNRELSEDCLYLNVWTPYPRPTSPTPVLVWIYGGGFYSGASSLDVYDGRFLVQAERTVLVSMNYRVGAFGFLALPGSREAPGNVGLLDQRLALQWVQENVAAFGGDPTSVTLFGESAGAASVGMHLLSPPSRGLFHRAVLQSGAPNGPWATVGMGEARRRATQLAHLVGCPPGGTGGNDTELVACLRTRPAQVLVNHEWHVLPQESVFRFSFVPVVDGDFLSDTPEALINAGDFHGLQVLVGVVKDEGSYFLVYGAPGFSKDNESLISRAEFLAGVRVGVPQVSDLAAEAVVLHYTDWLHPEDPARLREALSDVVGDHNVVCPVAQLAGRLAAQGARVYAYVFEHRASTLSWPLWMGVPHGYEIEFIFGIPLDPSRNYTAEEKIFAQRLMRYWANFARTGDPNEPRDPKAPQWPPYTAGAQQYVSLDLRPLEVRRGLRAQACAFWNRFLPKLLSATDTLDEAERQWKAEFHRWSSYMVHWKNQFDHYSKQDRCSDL

SMILES | inhibition [2] | inhibition [3] | IC50 ([5]; read-out: IC50) [nM] | IC50 ([6]; hek293) | IC50 [7] [nM] | other results
Nc1nc2ccccc2nc1NC(=O)c1ccc(CN2CCCCC2)cc1 [listing 1 of 3 here] | inactive | inactive | – | – | – | inhibition [1]: 74.4% and 65.3%; inhibition [4]: Active
Nc1nc2ccccc2nc1NCC(=O)NC1CCN(Cc2ccccc2)CC1 | – | – | 1330 | Not Active | – | inhibition [1]: 4.5%
Nc1nc2ccccc2nc1/N=C/c1ccc(CN2CCCCC2)cc1 | – | – | 748 | Not Active | – | –
Nc1nc2ccccc2nc1NCCOc1ccc(CN2CCCCC2)cc1 | inactive | inactive | 1600 | Not Active | 52.4 | inhibition [4]: Active
CCN(CC)Cc1ccc(OCCNc2nc3ccccc3nc2N)cc1 | inactive | inactive | 3870 | Not Active | 182 | inhibition [4]: Active
Nc1nc2ccccc2nc1NC(=O)C1CCN(Cc2ccccc2)CC1 | – | – | – | Not Active | – | IC50 [5]: Not Active
COc1cc2c(cc1OC)C(=O)C(Oc1ccc(CN3CCCC3)cc1)C2 (stereo not given) | – | – | – | – | – | IC50 [8]: 50 nM
CN1CCN(Cc2ccc(OCCNc3nc4ccccc4nc3N)cc2)CC1 | – | – | – | Not Active | – | IC50 [5]: Not Active
S=C(NC1CCCCC1)N1CCC(c2cnc[nH]2)CC1 [THIOPERAMIDE] | inactive | inactive | – | Not Active | – | –
Nc1nc2ccccc2nc1NC(=O)c1ccc(CN2CCCCC2)cc1 [listing 2 of 3 here] | – | – | 483 | – | 280 | IC50 ([6]; read-out: IC50): 189 nM; IC50 [9]: > 10 µM
Nc1nc2ccccc2nc1NC(=O)c1ccc(CN2CCCCC2)cc1 [listing 3 of 3 here] | – | – | 313 | – | 511 | IC50 ([6]; read-out: IC50): 171 nM; IC50 ([9]; hek293): > 10 µM
Nc1nc2ccccc2nc1C(=O)Nc1ccc(CN2CCCCC2)cc1 | – | – | 892 | Not Active | – | –
Nc1nc2ccccc2nc1NCC(=O)Nc1ccc(CN2CCCCC2)cc1 | – | – | 1160 | Not Active | – | –
Nc1nc2ccccc2nc1C(=O)NC1CCN(Cc2ccccc2)CC1 | – | – | – | Not Active | – | IC50 [5]: Not Active
Nc1nc2ccccc2nc1CNc1ccc(CN2CCCCC2)cc1 | inactive | inactive | – | Not Active | 130 | IC50 [5]: Not Active; inhibition [4]: Active
Cl.Nc1nc2ccccc2nc1NC(=O)c1ccc(CN2CCCC2)cc1 | – | – | – | Not Active | – | IC50 [5]: Not Active; inhibition [1]: 0.8%
Nc1nc2ccccc2nc1C(=O)Nc1ccc(CN2CCCC2)cc1 | inactive | inactive | 1500 | – | 260 | inhibition [1]: 72.8%; IC50 ([6]; read-out: IC50): 378 nM; inhibition [4]: Active
Nc1nc2ccccc2nc1NCCCOc1ccc(CN2CCCCC2)cc1 | – | – | 1930 | Not Active | – | –
Nc1nc2ccccc2nc1NCc1ccc(CN2CCCCC2)cc1 | – | – | 476 | Not Active | – | –
Nc1nc2ccccc2nc1NCC(=O)Nc1ccc(CN2CCCC2)cc1 | – | – | 1170 | Not Active | – | –
